Source: ChEMBL document CHEMBL1629645 (Antimicrob Agents Chemother, 2009)
Converted amounts (≈) assume the structure as drawn. The source made the active and inactive calls. The calls are words filed in the database; no cut-off is given here.

Tests used:
Staphylococcus aureus [1] = experiment: Antibacterial activity against methicillin-resistant Staphylococcus aureus ATCC 43300 infected in Albino guiena pig assessed as no. of culture-negative cage fluid samples at 12.5 mg/kg measured on day 10 postinfection; format: functional
How it was run: (§1)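 Same guinea pig cage infection and intraperitoneal 4-day, twice-daily regimen. Cage fluid cultured on day 4 and day 10. Result is the number of cage fluid samples without detectable MRSA growth over the total cages per group.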

Staphylococcus aureus [2] = experiment: Antibacterial activity against methicillin-resistant Staphylococcus aureus ATCC 43300 infected in Albino guiena pig assessed as decrease in planktonic bacterial counts in cage fluid at 12.5 mg/kg after measured on day 10 postinfection; format: functional
How it was run: (§2)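 Guinea pig subcutaneous cage model infected with 2 × 10^4 CFU MRSA. Intraperitoneal dosing every 12 h for 4 days, starting day 1. Cage-fluid CFU counted on day 1, day 4 (before last dose) and day 10. Δlog10 CFU/ml is day 4 or day 10 minus day 1. Quantification limit 1,000 CFU/ml; negatives set to 3 log10. Median and IQR.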

[3] = AUC (0 to 24 hrs) in cage fluid of Albino guiena pig at 12.5 mg/kg, ip; format: ADME, organism-based, Cavia porcellus; design: time < 24 hr, dose 12.5 mg/kg, route intraperitoneal; details: guinea pig
[4] = Cmax in cage fluid of Albino guiena pig at 12.5 mg/kg, ip after 12 hrs; format: ADME, organism-based, Cavia porcellus, Interstitial fluid; design: dose 12.5 mg/kg, route intraperitoneal; details: guinea pig
Staphylococcus aureus [5] = experiment: Antibacterial activity against 1 x10'6 to 5 x10^6 CFU/ml methicillin-resistant Staphylococcus aureus ATCC 43300 assessed as log decrease in bacterial count at 4 times MIC after 6 hrs by time kill study; format: functional
How it was run: (§3)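 MRSA inoculum of 1 × 10^6 to 5 × 10^6 CFU/ml in 10 ml Mueller-Hinton broth. Drug at 1× and 4× MIC; drug-free growth control. Incubated at 37°C. Aliquots plated on Mueller-Hinton agar at 0, 6 and 24 h. Quantification limit 200 CFU/ml. Mean log10 CFU/ml reduction ± SD.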

Staphylococcus aureus [6] = experiment: Antibacterial activity against methicillin-resistant Staphylococcus aureus ATCC 43300 infected in Albino guiena pig assessed as decrease in planktonic bacterial counts in cage fluid at 12.5 mg/kg measured on day 4 postinfection; format: functional; how it was run: as §2
[7] = Tmax in cage fluid of Albino guiena pig at 12.5 mg/kg, ip; format: ADME, organism-based, Cavia porcellus; design: dose 12.5 mg/kg, route intraperitoneal; details: guinea pig
Staphylococcus aureus [8] = experiment: Antibacterial activity against methicillin-resistant Staphylococcus aureus ATCC 43300 during stationary growth phase by macrodilution method; format: functional
Staphylococcus aureus [9] = experiment: Antibacterial activity against methicillin-resistant Staphylococcus aureus ATCC 43300 by macrodilution method; format: functional
How it was run: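 Broth macrodilution MIC in Mueller-Hinton broth per CLSI. Inoculum 1 × 10^5 to 5 × 10^5 CFU/ml. Ten twofold drug dilutions, 18 h at 37°C without shaking. MIC is the lowest concentration with no visible growth. Triplicate.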

Staphylococcus aureus [10] = experiment: Antibacterial activity against 1 x10'6 to 5 x10^6 CFU/ml methicillin-resistant Staphylococcus aureus ATCC 43300 assessed as log decrease in bacterial count at MIC after 6 hrs by time kill study; format: functional; how it was run: as §3
[11] = Cmin in cage fluid of Albino guiena pig at 12.5 mg/kg, ip after 12 hrs; format: ADME, organism-based, Cavia porcellus; design: dose 12.5 mg/kg, route intraperitoneal; details: guinea pig, read-out: Cmin
Staphylococcus aureus [12] = experiment: Antibacterial activity against methicillin-resistant Staphylococcus aureus ATCC 43300 infected in Albino guiena pig assessed as no. of culture-negative cage fluid samples at 12.5 mg/kg measured on day 4 postinfection; format: functional; how it was run: as §1
Staphylococcus aureus [13] = experiment: Antibacterial activity against 1 x10'6 to 5 x10^6 CFU/ml methicillin-resistant Staphylococcus aureus ATCC 43300 assessed as percent resistant isolates at MIC after 24 hrs by time kill study; format: functional
Staphylococcus aureus [14] = experiment: Antibacterial activity against 1 x10'6 to 5 x10^6 CFU/ml methicillin-resistant Staphylococcus aureus ATCC 43300 assessed as bacterial regrowth after 24 hrs by time kill study; format: functional, organism-based; how it was run: as §3
Staphylococcus aureus [15] = experiment: Antibacterial activity against methicillin-resistant Staphylococcus aureus ATCC 43300 during logarithmic growth phase by macrodilution method; format: functional

## CO[C@H]1/C=C/O[C@@]2(C)Oc3c(C)c(O)c4c(O)c(c(/C=N/N5CCN(C)CC5)c(O)c4c3C2=O)NC(=O)/C(C)=C\C=C\[C@H](C)[C@H](O)[C@@H](C)[C@@H](O)[C@@H](C)[C@H](OC(C)=O)[C@@H]1C [RIFAMPIN]
Staphylococcus aureus [1]
  Activity: 92%
Staphylococcus aureus [2]
  log10CFU/ml: <3
[3]
  AUC(0-t) at 24 h: 4600 ng·h/mL
[4]
  Cmax: 1000 ng/mL
Staphylococcus aureus [5]
  log10CFU/ml: 0.5
Staphylococcus aureus [6]
  log10CFU/ml: 3.1
[7]
  Tmax: 2.1 h
Staphylococcus aureus [8]
  MBC: 2.5 µg/mL (≈ 3.04 µM)
Staphylococcus aureus [9]
  MIC: 0.01 µg/mL (≈ 0.0122 µM)
Staphylococcus aureus [10]
  log10CFU/ml: 0.5
[11]
  concentration at 12 h: 100 ng/mL
Staphylococcus aureus [12]
  Activity: 50%
Staphylococcus aureus [13]
  Activity: 94%
Staphylococcus aureus [14]
  Activity: inactive
Staphylococcus aureus [15]
  MBC: 0.08 µg/mL (≈ 0.0972 µM)
